ChEMBL document CHEMBL4765333, “Novel NO-releasing scopoletin derivatives induce cell death via mitochondrial apoptosis pathway and cell cycle arrest” (Eur J Med Chem, 2020)

Tests used:
MDA-MB-231 [1] = assay: Induction of cell cycle arrest in human MDA-MB-231 cells assessed as accumulation at S phase at 1.5 uM measured after 24 hrs by propidium iodide staining based flow cytometric method (reference value: 36.25%); type: functional
MDA-MB-231 [2] = assay: Induction of cell cycle arrest in human MDA-MB-231 cells assessed as accumulation at S phase at 2 uM measured after 24 hrs by propidium iodide staining based flow cytometric method (reference value: 36.25%); type: functional
MDA-MB-231 [3] = assay: Induction of cell cycle arrest in human MDA-MB-231 cells assessed as accumulation at G2/M phase at 2 uM measured after 24 hrs by propidium iodide staining based flow cytometric method (reference value: 18.55%); type: functional
MDA-MB-231 [4] = assay: Induction of apoptosis in human MDA-MB-231 cells assessed as late apoptotic cells at 1.5 uM after 24 hrs by Annexin V/propidium iodide based flow cytometric analysis (reference value: 0.038%); type: functional
Method in brief: (§1)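 MDA-MB-231 cells (2×10^5/well) attached 24 h, then treated 24 h with 1, 1.5, 2 or 3 µM, DMSO as control. Cells harvested, PBS-washed, resuspended in binding buffer, stained with Annexin V and PI for 30 min at 37°C in the dark, and analysed by flow cytometry for quadrant percentages; three experiments.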

MDA-MB-231 [5] = assay: Induction of apoptosis in human MDA-MB-231 cells assessed as necrotic cell at 1 uM after 24 hrs by Annexin V/propidium iodide staining based flow cytometric analysis (reference value: 0.019%); type: functional; method in brief: as §1
[6] = Induction of intracellular reactive oxygen species generation in human MDA-MB-231 cells assessed as proportion of FL1-H positive cells at 2 uM measured after 24 hrs by DCFH-DA staining based flow cytometry analysis (reference value: 47.8%); type: functional, MDA-MB-23

COc1cc2cc(N)c(=O)oc2cc1OCCCOc1no[n+]([O-])c1S(=O)(=O)c1ccccc1
Activity (MDA-MB-231 [1]): 22.92% | Activity (MDA-MB-231 [2]): 20.82% | Activity (MDA-MB-231 [3]): 40.29% | Activity (MDA-MB-231 [4]): 13.2% | Activity (MDA-MB-231 [5]): 0.21% | Activity [6]: 88.8%
